Assays:
[1] = In vivo inhibition of Matrix metalloprotease enzyme by Sponge-wrapped cartilage assay, compared to activity of RS-130830 (20+/-2) at 5 mg/kg. po. bid; type: functional
[2] = Apparent elimination half life of compound was determined in monkey at 25 mg/kg orally; type: ADME, organism-based; parameters: dose 25 mg/kg, route oral; details: simiiformes, in vivo, po
How it was run: (§1)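 Single-dose PK in Sprague–Dawley rats, New Zealand rabbits, Beagle dogs and cynomolgus monkeys. Dosing was 25 mg/kg oral or 5 mg/kg iv. Plasma concentration–time profiles gave the apparent elimination half-life (T1/2) and the area under the concentration–time curve (AUC). Parameters are reported as means.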

[3] = target: 72 kDa type IV collagenase (Homo sapiens, UniProt P08253); assay: Inhibition of Matrix metalloprotease-2
Sequence of 72 kDa type IV collagenase (P08253 whole entry): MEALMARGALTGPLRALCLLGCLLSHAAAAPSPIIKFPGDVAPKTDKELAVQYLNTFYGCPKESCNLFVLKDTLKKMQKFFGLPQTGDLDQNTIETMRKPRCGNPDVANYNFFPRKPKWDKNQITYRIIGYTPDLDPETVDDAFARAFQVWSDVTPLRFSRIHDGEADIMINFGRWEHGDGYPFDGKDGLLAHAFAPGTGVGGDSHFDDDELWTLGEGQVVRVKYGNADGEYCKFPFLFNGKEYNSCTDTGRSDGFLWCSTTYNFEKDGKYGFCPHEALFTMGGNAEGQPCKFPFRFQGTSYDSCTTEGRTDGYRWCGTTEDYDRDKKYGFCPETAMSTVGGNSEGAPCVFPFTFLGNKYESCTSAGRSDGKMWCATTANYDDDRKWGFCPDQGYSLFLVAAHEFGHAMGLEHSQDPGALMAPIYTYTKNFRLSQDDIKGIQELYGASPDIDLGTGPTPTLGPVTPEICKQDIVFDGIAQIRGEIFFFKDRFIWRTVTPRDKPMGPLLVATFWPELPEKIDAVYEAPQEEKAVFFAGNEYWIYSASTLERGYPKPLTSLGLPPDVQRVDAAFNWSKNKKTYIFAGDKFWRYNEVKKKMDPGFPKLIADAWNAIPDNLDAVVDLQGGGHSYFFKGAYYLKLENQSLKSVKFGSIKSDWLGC
How it was run: (§2)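 Each inhibitor concentration was tested in triplicate. IC50 came from a four-parameter logistic fit of data within a single experiment and is reported as the mean of the triplicate values.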

[4] = Oral bioavailability of compound was determined in dog at 25 mg/kg orally; type: ADME, organism-based, Canis lupus familiaris; details: in vivo, read-out: Bioavailabiility
[5] = Oral bioavailability of compound was determined in monkey at 25 mg/kg orally; type: ADME, organism-based; details: simiiformes, in vivo, read-out: Bioavailabiility
[6] = Apparent elimination half life of compound was determined in dogt at 5 mg/kg intravenously admn.; type: ADME, organism-based, Canis lupus familiaris; parameters: dose 5 mg/kg, route intravenous; details: dog, in vivo, iv; how it was run: as §1
[7] = Time of peak concentration of compound was determined in dog at 25 mg/kg orally; type: ADME, organism-based, Canis lupus familiaris; parameters: dose 25 mg/kg, route oral; details: in vivo, po
How it was run: (§3)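 Single oral dose of 25 mg/kg in Sprague–Dawley rats, New Zealand rabbits, Beagle dogs and Cynomolgus monkeys. Mean plasma pharmacokinetics; Cmax is the maximum plasma concentration and Tmax is the time of peak concentration.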

[8] = Volume of distribution at steady state of compound was determined in monkey at 5 mg/kg intravenously admn.; type: ADME, organism-based; parameters: dose 5 mg/kg, route intravenous; details: simiiformes, in vivo, iv, read-out: Vdss
How it was run: (§4)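 Single iv dose of 5 mg/kg in Sprague–Dawley rats, New Zealand rabbits, Beagle dogs and Cynomolgus monkeys. Mean plasma pharmacokinetics: C0 is the concentration at T=0, Vdss the volume of distribution at steady state, and CLT the total clearance.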

[9] = Peak concentration of compound at Time = 0 was determined in dog at 5 mg/kg intravenously admn.; type: ADME, organism-based, Canis lupus familiaris; parameters: dose 5 mg/kg, route intravenous; details: in vivo, iv; how it was run: as §4
[10] = In vivo inhibition of Matrix metalloprotease enzyme by Sponge-wrapped cartilage assay, compared to activity of RS-130830 (inactive) at 5 mg/kg. po. qd; type: functional
[11] = Area under concentration-time curve of compound was determined in monkey at 5 mg/kg intravenously admn.; type: ADME, organism-based; parameters: dose 5 mg/kg, route intravenous; details: simiiformes, in vivo, iv, read-out: AUC 0; how it was run: as §1
[12] = Area under concentration-time curve of compound was determined in monkey at 25 mg/kg orally; type: ADME, organism-based; parameters: dose 25 mg/kg, route oral; details: simiiformes, in vivo, po; how it was run: as §1
[13] = Apparent elimination half life of compound was determined in rat at 25 mg/kg orally; type: ADME, organism-based; parameters: dose 25 mg/kg, route oral; details: in vivo, po; how it was run: as §1
[14] = Apparent elimination half life of compound was determined in rat at 5 mg/kg intravenously admn.; type: ADME, organism-based; parameters: dose 5 mg/kg, route intravenous; details: in vivo, iv; how it was run: as §1
[15] = Maximum plasma concentration of compound was determined in rat at 25 mg/kg orally; type: ADME, organism-based; parameters: dose 25 mg/kg, route oral; details: po; how it was run: as §3
[16] = Total clearance of compound was determined in dog at 5 mg/kg intravenously admn.; type: ADME, organism-based, Canis lupus familiaris; parameters: dose 5 mg/kg, route intravenous; details: in vivo, iv, read-out: CLT; how it was run: as §4
[17] = Peak concentration of compound at Time = 0 was determined in monkey at 5 mg/kg intravenously admn.; type: ADME, organism-based; parameters: dose 5 mg/kg, route intravenous; details: simiiformes, in vivo, iv; how it was run: as §4
[18] = Volume of distribution at steady state of compound was determined in rabbit at 5 mg/kg intravenously admn.; type: ADME, organism-based, Oryctolagus cuniculus; parameters: dose 5 mg/kg, route intravenous; details: in vivo, iv, read-out: Vdss; how it was run: as §4
[19] = Oral bioavailability of compound was determined in rat at 25 mg/kg orally; type: ADME, organism-based; details: in vivo, read-out: Bioavailabiility
[20] = target: Matrix metalloproteinase-9 (Homo sapiens, UniProt P14780); assay: In vitro inhibitory activity against matrix metalloprotease-9.
Sequence of Matrix metalloproteinase-9 (P14780 whole entry): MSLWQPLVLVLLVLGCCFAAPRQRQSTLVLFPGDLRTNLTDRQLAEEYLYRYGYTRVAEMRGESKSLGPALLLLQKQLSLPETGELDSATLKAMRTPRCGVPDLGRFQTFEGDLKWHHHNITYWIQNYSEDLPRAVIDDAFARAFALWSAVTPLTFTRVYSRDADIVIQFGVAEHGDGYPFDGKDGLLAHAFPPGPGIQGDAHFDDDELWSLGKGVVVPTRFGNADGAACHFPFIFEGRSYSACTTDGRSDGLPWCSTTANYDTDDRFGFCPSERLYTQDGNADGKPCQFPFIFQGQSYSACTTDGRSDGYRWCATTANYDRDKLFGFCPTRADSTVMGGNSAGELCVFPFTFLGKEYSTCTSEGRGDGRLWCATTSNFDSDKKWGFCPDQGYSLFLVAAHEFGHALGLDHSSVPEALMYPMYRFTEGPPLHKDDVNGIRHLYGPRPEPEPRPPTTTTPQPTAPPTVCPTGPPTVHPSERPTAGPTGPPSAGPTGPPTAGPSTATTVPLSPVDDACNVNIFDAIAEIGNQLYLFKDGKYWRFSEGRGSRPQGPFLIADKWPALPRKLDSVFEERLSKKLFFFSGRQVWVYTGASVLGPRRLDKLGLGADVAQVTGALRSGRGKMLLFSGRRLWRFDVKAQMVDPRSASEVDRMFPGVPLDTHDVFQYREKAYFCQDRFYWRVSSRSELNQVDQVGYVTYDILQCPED

[21] = Area under concentration-time curve of compound was determined in rabbit at 5 mg/kg intravenously admn.; type: ADME, organism-based, Oryctolagus cuniculus; parameters: dose 5 mg/kg, route intravenous; details: in vivo, iv, read-out: AUC 0; how it was run: as §1
Matrilysin = target: T1, Matrilysin (Homo sapiens, UniProt P09237); assay: Inhibition of Matrix metalloprotease-7; how it was run: as §2
T1 sequence (P09237 whole entry): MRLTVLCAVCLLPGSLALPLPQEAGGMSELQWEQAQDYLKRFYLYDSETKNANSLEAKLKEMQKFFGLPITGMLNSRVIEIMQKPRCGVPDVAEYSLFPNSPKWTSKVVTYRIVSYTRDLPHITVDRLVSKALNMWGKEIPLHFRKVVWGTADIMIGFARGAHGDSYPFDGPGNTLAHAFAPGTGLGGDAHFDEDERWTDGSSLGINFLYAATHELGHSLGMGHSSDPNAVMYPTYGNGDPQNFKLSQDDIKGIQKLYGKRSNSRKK

[22] = Apparent elimination half life of compound was determined in monkey at 5 mg/kg intravenously admn.; type: ADME, organism-based; parameters: dose 5 mg/kg, route intravenous; details: simiiformes, in vivo, iv; how it was run: as §1
[23] = Time of peak concentration of compound was determined in rat at 25 mg/kg orally; type: ADME, organism-based; parameters: dose 25 mg/kg, route oral; details: in vivo, po; how it was run: as §3
Oryctolagus cuniculus = assay: Effect of compound on cartilage in surgically induced osteoarthritis (OA) model in rabbit at 15 mg/kg, value are relative to activity of RS-130830 (7.9+/-1.5) at 25 mg/kg; type: ADME, organism-based, Cartilage tissue; details: in vivo
How it was run: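 Rabbits had anterior cruciate ligament transection plus meniscectomy in one knee, with sham surgery on the contralateral knee. From day 10 after surgery, groups of 12 were dosed once daily by oral gavage with vehicle, test compound or the RS-130830 reference for 4 weeks. Knee joints were then collected and scored for gross pathological changes by blinded investigators.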

[24] = Oral bioavailability of compound was determined in rabbit at 25 mg/kg orally; type: ADME, organism-based, Oryctolagus cuniculus; details: in vivo, read-out: Bioavailabiility

half-life [2]: 1200 min | IC50 [3]: 1 nM | bioavailability [4]: 47% | bioavailability [5]: 37% | half-life [6]: 810 min | Tmax [7]: 3.5 h | Vd [8]: 0.2 L/kg | C0 [9]: 82 µg/mL | AUC [11]: 1510 µg·h/mL | AUC [12]: 1410 µg·h/mL | half-life [13]: 642 min | half-life [14]: 264 min | Cmax [15]: 75.2 µg/mL | clearance [16]: 0.1 mL/min/kg | C0 [17]: 162 µg/mL | Vd [18]: 0.1 L/kg | bioavailability [19]: 55% | IC50 [20]: 1 nM | AUC [21]: 640 µg·h/mL | IC50 (Matrilysin): 925 nM | half-life [22]: 1240 min | Tmax [23]: 1.5 h | Average gross pathology scores+/- SE (Oryctolagus cuniculus): 9.7 | bioavailability [24]: 11%
SMILES: O=C(NO)C1(S(=O)(=O)c2ccc(Oc3ccc(Cl)cc3)cc2)CCN(Cc2ccccc2)CC1
inhibition in vivo at 5 mg/kg [1]: 53% | inhibition in vivo at 5 mg/kg [10]: 24%

From ChEMBL document CHEMBL1145787, “Synthesis and structure-activity relationship of N-substituted 4-arylsulfonylpiperidine-4-hydroxamic acids as novel, orally active matrix metalloproteinase inhibitors for the treatment of osteoarthritis” (J Med Chem, 2003)
